# This is a sample that favours compounds with a hit; in the whole collection about 2.6% have one here.
# HSF1 inh: HSF1 inhibition; NIH3T3-HGL HSE-luciferase, MG132-induced, luminescence 8 h; active compounds read low; activity change, negative = inhibition, % at 7.5 µM (by protocol); 300,000 tested, 0.77% active; AID 2098;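 active = more than half of replicate wells show activity change below -50%, luminescence cut by over half; inconclusive = some wells, but at most half, below -50%; inactive = no replicate well below -50%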;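 also: luciferase reports HSF-1 transcriptional activity via heat shock element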
# Rad51 HR inh: blocks human Rad51 in homologous recombination; inhibition, % at 10 µM; 200,000 tested, 0.085% active; Q06609; AID 1385; hRad51 DNA strand exchange, fluorescence dequenching;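 active = inhibition above 40% at the single screening dose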
#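 material = hRad51 filaments on single-stranded DNA | reagent = Donor/quencher-labelled 47-bp dsDNA substrate | compound = 10 µM final, single point | schedule = strand-exchange reaction 15 min at room temperature | measured by = fluorescein emission 520 nm, excitation 485 nm | read-out basis = % inhibition versus plate control and blank means | benchmarks = plate controls and plate blanks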
# HSF1 activator: increases HSF-1 driven luciferase reporter signal; 300,000 tested, 1.7% active; NIH3T3-HGL HSF-1 luciferase reporter, MG132, 8 h; 100% = twice DMSO control signal; activation, % at 9 µM; AID 504408;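 active = mean replicate activation of at least 50% with a set share of replicates each reaching 50%; inconclusive = only one of those two conditions met; inactive = mean below 50% and too few replicates reaching it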
# MDM2 E3 inh: inhibitors of human Mdm2 E3 ubiquitin ligase. cell-based MDM2 ubiquitination luciferase reporter, 2 h; 0 = plate control, 100 = twice control, blank-subtracted. signal enhancement, % at 5 µM. 210,000 tested, 0.11% active. AID 1230;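 active = signal enhancement of 30% or more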;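 also: luminescence tracks abundance of the self-degrading MDM2-luciferase fusion protein; higher signal means inhibition of MDM2 E3 ligase activity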
# Target sequence (Q00987 whole entry, looked up, the tested form may be a part): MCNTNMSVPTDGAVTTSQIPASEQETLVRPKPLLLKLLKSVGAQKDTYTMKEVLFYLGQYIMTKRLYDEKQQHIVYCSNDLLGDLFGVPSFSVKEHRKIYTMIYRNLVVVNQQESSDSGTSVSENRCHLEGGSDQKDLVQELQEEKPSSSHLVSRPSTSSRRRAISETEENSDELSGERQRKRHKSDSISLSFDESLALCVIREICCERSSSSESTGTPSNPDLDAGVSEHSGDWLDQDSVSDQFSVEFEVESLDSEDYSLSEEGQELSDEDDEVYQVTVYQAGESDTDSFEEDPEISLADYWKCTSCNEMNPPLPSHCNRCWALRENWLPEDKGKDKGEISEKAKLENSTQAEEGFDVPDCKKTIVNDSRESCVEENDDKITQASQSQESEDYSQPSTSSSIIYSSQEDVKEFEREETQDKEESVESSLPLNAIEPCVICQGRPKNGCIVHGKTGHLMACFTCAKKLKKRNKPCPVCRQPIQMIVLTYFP
#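 Timing – 2 h compound exposure at 37 °C · Assay system – mammalian cells stably expressing self-ubiquitinating, self-degrading MDM2 E3–luciferase fusion · Amount – 2000 cells seeded into each well · Measure – % luminescence enhancement versus blank-corrected plate control mean · Measured by – SteadyLite luminescence, 15 min reagent step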
# HSV replic up: HSV replication enhancement; HSV replication augmentation in cells, fold increase; maximum fold increase; 220,000 tested, 0.005% active; AID 1956; in the data active = maximum fold increase above about 1.5; inconclusive = no clear call, values can overlap the other calls; tested in PC3 cells
# Hsp70 activator: transcriptional activators of Hsp70. HeLa Hsp70 promoter luciferase reporter, luminescence; scaled: vehicle 0, proteasome-inhibitor control 100%. activation, % at 10 µM. 200,000 tested, 0.04% active. AID 1203;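 active = activation above the mean across all tested compounds plus 3 SD, cutoff set per campaign, cut at about 5.5% in these data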
# Hsp70 act dose: dose response of Hsp70 transcriptional activators; shares compounds with Hsp70 activator; HeLa hsp70.1pr-luc reporter, luciferase luminescence; calls only at 99 µM; 70 tested, 10% active; AID 1252;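 active = over 50% activation at some tested dose; inactive = under 50% activation at every tested dose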
# A number is an active result; – = inactive; ? = inconclusive; · = not tested or not shown.
SMILES,HSF1 inh,Rad51 HR inh,HSF1 activator,MDM2 E3 inh,HSV replic up,Hsp70 activator,others
CCCN(CCC)C1Cc2cc(OC)c(OC)cc2C1,–,–,–,·,–,·,
CCc1ccc(-c2nn(Cc3ccccc3)cc2C=O)cc1,–,–,101.8,–,–,–,
O=C1NC(=O)N(CCc2ccc(F)cc2)C(=O)/C1=C\C=C\c1ccccc1,·,–,·,49.7,–,–,
O=C1NC(=O)N(Cc2ccco2)C(=O)/C1=C/C=C/c1ccco1,–,–,–,·,–,·,
O=C1NC(=O)N(Cc2ccccc2)C(=O)/C1=C\C=C\c1ccco1,–,–,71.2,–,?,–,
O=C(CF)NC(NC(=S)Nc1ccccc1O)C(Cl)(Cl)Cl (stereo not given),–,·,53.9,–,–,–,
COC(=O)c1cccc(NC(=O)N2C[C@H]3C[C@@H](C2)c2cccc(=O)n2C3)c1,–,·,–,·,·,·,
COc1ccccc1-n1c(-c2cccs2)nc2ccccc2c1=O,–,·,–,–,–,–,
CCC[N+]12CCC(CC1)C(C(O)(c1ccccc1)c1ccccc1)C2 (stereo not given),–,–,–,–,–,·,
Cc1ccc2c(c1)N(C(=O)CCC(=O)N1CCC3(CC1)OCCO3)CCO2,-50.9,·,–,·,·,·,
CSc1ccc(C(=O)C2CCCN(Cc3cc4ccccc4[nH]3)C2)cc1 (stereo not given),–,–,–,–,–,–,
O=c1c2ccccc2nc(-c2ccccc2)n1-c1cccnc1,–,–,–,–,–,–,
Cc1ccc2nc3c(cc2c1)CC1(C(=O)N(C)C(=O)N(C)C1=O)C1CCCCN31 (stereo not given),–,–,81.2,–,–,–,
CC(=NCCCn1ccnc1)c1c(O)n(Cc2ccccc2)c(=O)[nH]c1=O,–,–,–,–,–,–,
Cc1nc2c(=O)n(C)c(=O)nc-2n(C)n1,-93.9,·,–,–,·,–,
CC(=O)c1c(C)n(CC2CCCO2)c2ccc(O)cc12 (stereo not given),–,–,69.9,–,–,–,
COc1cc(Br)cc(CN2CCN(C)CC2)c1O,·,–,·,–,–,–,
COc1ccc(C(=O)OC2CC3CCC(C2)[N+]3(C)[O-])cc1OC (stereo not given),–,·,–,·,·,·,
COc1cccc(C2C([N+](=O)[O-])=C(N)Oc3c2c(=O)oc2ccccc32)c1 (stereo not given),–,–,58.7,–,–,–,
O=C(N/N=C/c1c(O)n(C2CC2)c(=S)[nH]c1=O)c1ccccc1O,–,–,–,–,–,–,
COc1cc2c(cc1/C=C/[N+](=O)[O-])OCO2,–,–,263.4,–,·,–,
NC(=O)c1cn(C2OC(CO)C(O)C2O)c2ncnc(N)c12 (stereo not given),-66.2,–,–,–,–,–,
CCCC[N+]12CCC(CC1)C(C(O)(c1ccccc1)c1ccccc1)C2 (stereo not given),-65.3,–,–,–,–,·,
Nc1ccccc1C(=O)OCC(=O)c1ccc2c(c1)OCCO2,-56.6,–,–,–,–,–,
CC12CCC3C(CC=C4CC5(CCC43C)OCCO5)C1CCC2=O (stereo not given),-73.5,–,–,–,–,–,
SMILES,HSF1 inh,Rad51 HR inh,HSF1 activator,MDM2 E3 inh,HSV replic up,Hsp70 activator,others
COc1cc(/C=C/[N+](=O)[O-])ccc1OC(=O)c1cccnc1,–,·,–,·,·,·,
CC(C)(CN)CC(=O)O,–,–,82.7,–,–,·,
COC(=O)C1CN(C#N)N(c2ccc(Cl)cc2)C12c1ccccc1-c1ccccc12 (stereo not given),-95.2,–,–,–,–,6.6,Hsp70 act dose=–
CC(=O)Nc1ccccc1C(=O)OCC(=O)c1ccc2ccccc2c1,–,–,–,–,–,–,
C[C@]12CC[C@H](OS(=O)(=O)O)CC1=CC[C@@H]1[C@@H]2CC[C@]2(C)C(=O)CC[C@@H]12,–,·,–,·,·,·,
C=C1C(=O)O[C@@H]2C[C@@H](C)[C@@H]3C=CC(=O)[C@@]3(C)[C@@H](OC(=O)CC(=O)O[C@H]3[C@@H]4C(=C)C(=O)O[C@@H]4C[C@@H](C)[C@@H]4C=CC(=O)[C@]43C)[C@H]12,-95.7,–,–,–,–,·,
CNc1cc(Cl)c2nonc2c1[N+](=O)[O-],–,–,168.4,–,–,17.8,Hsp70 act dose=–
CNCC(O)c1cc(OCc2ccccc2)c(OCc2ccccc2)cc1F (stereo not given),–,–,–,·,–,·,
Clc1ccc(OCC#CCN2CCCCCC2)cc1,–,·,–,·,–,–,
Cc1ccc(N2C(=O)NC(=O)/C(=C\C=C\c3ccco3)C2=O)cc1C,–,–,146.3,53.0,–,–,
CN1C(=O)C(c2ccc([N+](=O)[O-])cc2[N+](=O)[O-])C(=O)N(C)C1=O,–,·,–,·,·,·,
CN(C)C(=O)Oc1noc2cc(Cl)ccc12,–,–,–,–,–,·,
COC(=O)C1=C(c2cc3ccccc3s2)C[C@@H]2CC[C@H]1N2C(=O)NC1CCCCC1,–,–,–,·,–,·,
Cc1cc([N+](=O)[O-])c(Cl)cc1NC(=O)C(C)C,–,–,–,–,–,–,
Cc1ccc2nc3c(cc2c1)CC1(C(=O)N(C)C(=O)N(C)C1=O)C1COCCN31 (stereo not given),–,–,–,–,–,–,
C=C1C(=O)O[C@H]2C[C@@H](C)[C@@H]3C=CC(=O)[C@@]3(C)C[C@H]12,-63.9,·,–,34.6,·,·,
Cc1ccc(-c2nc3ccccc3c(=O)n2-c2cccnc2)cc1,–,–,–,34.4,–,–,
COc1ccc(CNC(=O)CCC(=O)N2C[C@H]3C[C@H](C2)c2cccc(=O)n2C3)cc1,–,·,–,·,·,·,
COc1ccc(C2C([N+](=O)[O-])=C(N)Oc3c2c(=O)oc2ccccc32)cc1 (stereo not given),–,–,–,–,–,–,
COc1ccc(Br)cc1CN1CCN(CCO)CC1,-87.3,–,–,–,–,–,
CSc1ccc(C(=O)C2CCCN(Cc3cccnc3)C2)cc1 (stereo not given),–,·,104.1,–,–,–,
N=Cc1c(O)n(-c2ccccc2)c(=O)n(-c2ccccc2)c1=O,–,–,–,–,–,·,
COc1ccn(C)c(=O)c1C#N,–,–,–,–,–,–,
